The list is not random: actives were taken first. Their share in the collection is about 5.5%.
STAT1 blocker: reduces IFN-gamma driven STAT1 reporter signal. inhibition, % at 5.5 µM. NIH 3T3 STAT1-luciferase reporter, luminescence. 200,000 tested, 0.35% active. AID 920;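 active = inhibition above a set limit, the mean inhibition across all tested compounds plus 3 SD, cut at about 34% in these data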;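 also: 0% = IFN-gamma with DMSO and 100% = IFN-gamma with 300 µM nifuroxazide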
Cl transport mod: modulators of human KCC2 chloride dependent transport | KCC2 cells, thallium flux FluoZin-2 fluorescence | B-score of Tl+ flux slope (higher = more flux/activation; lower = inhibition) at 10 µM | 190,000 tested, 2.2% active | AID 1456;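 active = thallium flux slope and its plate-corrected score both differing from the plate sample mean at a set confidence after two filtering rounds, in either direction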;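 also: slope of fluorescence scaled to starting intensity during 10 to 20 s after thallium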
STAT3 blocker: inhibitors of IL-6 induced STAT3 signaling; U3A cells, IL-6 STAT3-luciferase reporter, luminescence; host cell line lacks STAT1; inhibition, % at 5.5 µM; 190,000 tested, 0.89% active;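 active = inhibition above the mean inhibition across all screened compounds plus 3 SD, cut at about 44% in these data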;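 also: 0% = DMSO only wells and 100% = 100 µM nifuroxazide control wells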
STAT3 activator: STAT3 signaling activation; activation (% of control), % at 5.6 µM; 190,000 tested, 0.91% active; U3A cells, IL-6 STAT3-luciferase reporter, luminescence; 100% = signal with IL-6 EC80 alone;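 active = activation above the screen-wide mean of compound activation plus 3 SD, cut at about 130% in these data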;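 also: 0% = background luminescence of wells with medium and substrate only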
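Material: STAT3-luciferase reporter U3A cells; Probe or stimulus: IL-6 (33 ng/mL); Incubation: compound pre-incubation 1 h before IL-6, then 6 h stimulation at 37 °C; Technique: luminescence from STAT3-driven luciferase reporter; Evaluation: % activation versus median of IL-6-stimulated wells; Controls: IL-6-only high control.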
STAT1 act: STAT1 signaling activation; 200,000 tested, 2.6% active; NIH 3T3 STAT1-luciferase reporter, IFN-gamma, luminescence; 100% = IFN-gamma alone, no compound; activation (% of control), % at 5.5 µM;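 active = activation above the screen-wide mean activation plus 3 SD, cut at about 130% in these data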;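 also: raw ratio to IFN-gamma control signal so 100% means no change and 0% no light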
HSV augment: increases HSV replication in cells; maximum fold increase; AID 1956; 220,000 tested, 0.005% active; HSV replication augmentation in cells, fold increase; in the data active = maximum fold increase above about 1.5; inconclusive = no clear call, values can overlap the other calls; tested in PC3 cells
Starred values were filed as active, the others as inactive; i = inactive; ? = inconclusive; . = no result shown.

SMILES | STAT1 blocker | Cl transport mod | STAT3 blocker | STAT3 activator | STAT1 act | HSV augment
N#CC1=C(N)SC(N)=C(C#N)C1c1ccc(C(F)(F)F)cc1 | 0 | 0.93 | 2 | 102 | 100 | ?
C(=N\Nc1ccccc1)/c1nc2ccccc2s1 | . | 1 | . | . | . | i
COc1cccc(C(=O)NCCSc2ccc(F)cc2)c1 | -42 | -1.7 | -12 | 112 | 138* | i
Cc1cc(C)n(CC(O)COc2ccc3ccccc3c2)n1 (stereo unspecified) | -39 | -0.95 | 1 | 102 | 133* | i
O=C(O)/C=C/C(=O)c1ccc2c(c1)NC(=O)CO2 | 4 | 0.24 | 9 | 103 | 96 | i
CCCn1nnnc1NC(=O)c1cc(Cl)ccc1Cl | -1 | 0.79 | 24 | 79 | 101 | .
CCN=C1S/C(=C\c2ccc(Sc3ccc(Cl)cc3)o2)C(=O)N1CC | 2 | -0.083 | 1 | 108 | 98 | i
COc1ccccc1-c1cc(C(F)(F)F)nc(S(=O)(=O)CCCC(=O)NCc2ccc(F)cc2)n1 | 32 | . | 13 | 92 | 69 | i
CC1(C)Cc2c(sc(NC(=O)c3ccc(Br)o3)c2C#N)CO1 | -35 | 0.51 | -3 | 106 | 133* | i
CCCCNC(=O)CC1NCCNC1=O (stereo unspecified) | -4 | -0.048 | 4 | 105 | 104 | i
C(=N\N1CCOCC1)/c1cccs1 | 2 | -0.32 | -6 | 103 | 100 | i
Cc1cc2c(cc(C(=O)NCc3cccnc3)n2Cc2ccc(Cl)cc2)o1 | 11 | 1.8 | 2 | 104 | 90 | i
COc1ccc(CCN(C)CC(=O)Nc2cc(C)nc3ccccc23)cc1OC | . | -0.17 | . | . | . | i
COc1ccc2c(C=Nc3c(C)n(C)n(-c4ccccc4)c3=O)c(O)n(Cc3ccco3)c(=O)c2c1 | 8 | -1.9 | 3 | 101 | 93 | i
CC(C)c1ccc(Nc2ncccc2C(=O)O)cc1 | -48 | 0.75 | 11 | 94 | 143* | i
O=C(c1cc(-c2ccc(F)cc2)on1)N1CCCc2ccccc21 | -21 | -0.67 | 11 | 97 | 117 | i
Cc1ccc(OCC(=O)c2cc(C)n(CC(F)(F)F)c2C)c([N+](=O)[O-])n1 | -8 | 0.24 | -1 | 106 | 106 | i
COc1ccc(/C=N/n2c(-c3cccs3)n[nH]c2=S)cc1 | -8 | 31* | 24 | 82 | 107 | i
CC1=CC(=C2C(=O)c3ccccc3C2=O)C=C(C)O1 | -26 | -0.16 | 15 | 89 | 124 | .
Cc1ccc(C(=O)NNC(=S)Nc2cccc3ccccc23)s1 | -9 | 4 | -43 | 134* | 108 | i
CC(=O)NC1C(=O)Nc2c(C)cc(C)cc21 (stereo unspecified) | -43 | 0.75 | 8 | 95 | 138* | i
CC(C)CCN(C(=O)Nc1ccccc1)C(C)c1cccs1 (stereo unspecified) | 0 | -0.39 | 0 | 100 | 106 | i
Cc1nonc1C(=O)N/N=C/c1cc2c(cc1Br)OCO2 | -22 | -1.8 | -33 | 133* | 119 | i
Cc1cc(C(=O)CN2C(=O)c3ccccc3S2(=O)=O)c(C)n1CC1CCCO1 (stereo unspecified) | 79* | 0.41 | 112* | 10 | 27 | i
Cc1cc(N)n2nc(-c3ccccc3)cc2n1 | -52 | -0.25 | 28 | 78 | 146* | i
SMILES | STAT1 blocker | Cl transport mod | STAT3 blocker | STAT3 activator | STAT1 act | HSV augment
CC(=O)Nc1ccc2nc(NC(=O)CCc3ccccc3)sc2c1 | -37 | -0.86 | -1 | 103 | 134* | i
COc1ccccc1NC(=O)N(Cc1cc2cc(OC)c(OC)cc2[nH]c1=O)CC1CCCO1 (stereo unspecified) | 0 | -3.3* | -4 | 106 | 100 | i
CC(C)CC(=O)OCc1cn(-c2ccccc2)nn1 | -3 | 0.61 | 1 | 104 | 102 | i
Cc1nn(-c2ccccc2)c(Cl)c1C(=O)NCC(=O)O | 2 | 1.6 | 4 | 99 | 98 | i
CC(C)N(Cc1ccccc1)C(=S)NC(=O)C1(C)CC1(Cl)Cl (stereo unspecified) | 5 | 85* | -2 | 103 | 94 | i
Oc1ccc(N=Cc2ccc(OCc3ccccc3)cc2)cc1 | -44 | . | -2 | 103 | 142* | i
O=C(NCCC1=CCCCC1)C(=O)NCC(c1ccco1)N1CCN(c2ccccc2F)CC1 (stereo unspecified) | 3 | 1.3 | 4 | 95 | 97 | i
c1ccc(-c2ncc3c(ccc4ccccc43)n2)cc1 | -41 | -0.31 | -27 | 119 | 141* | i
COc1ccccc1C(=O)NNC(=O)c1ccccc1[N+](=O)[O-] | -9 | 0.79 | -2 | 99 | 108 | i
O=C(Nc1ccccc1)N1CCCC2CCCCC21 (stereo unspecified) | -35 | 0.25 | 3 | 101 | 131* | i
C/C(=N/NC(=O)c1ccoc1C)c1ccc(NC(=O)c2ccncc2)cc1 | -46 | -1.1 | -10 | 107 | 143* | i
CSc1nnc(C)c(=O)n1COC(=O)c1ccc(S(=O)(=O)N(C)C)cc1 | 7 | 0.84 | -8 | 104 | 96 | i
Oc1[nH]c2ccccc2c1N=Nc1ccccc1 | . | -2.3 | . | . | . | i
Cc1ccc(C2CC(=O)NC(SCC(N)=O)=C2C#N)s1 (stereo unspecified) | 8 | -0.48 | 10 | 98 | 91 | i
COc1ccccc1-c1nnc(SCc2nc3ccccc3s2)n1C | -4 | -0.79 | -33 | 129 | 104 | i
O=C(Nc1cccc2nsnc12)c1ccc2c(c1)OCCO2 | -35 | 0.28 | 3 | 100 | 132* | i
Cc1cc(C(=O)CSc2nc3ccccc3c(=O)n2C)c(C)n1CC1CCCO1 (stereo unspecified) | 38* | -1.1 | 82* | 32 | 64 | i
O=C(CP(=O)(c1ccccc1)c1ccccc1)Nc1nc2ccccc2s1 | . | -0.41 | . | . | . | i
CC(C)c1ccc(NC(=O)c2cccnc2)cc1 | -47 | -0.59 | 15 | 89 | 143* | i
CCc1ccc(C2C(C#N)=C(N)SC(N)=C2C#N)cc1 | 10 | 7.9* | 16 | 90 | 91 | i
O=C(NNC(=S)Nc1ccc(F)cc1)c1ccccc1OC(F)F | 3 | 0.33 | 1 | 104 | 97 | i
COC(C(=O)Nc1c(F)cccc1F)c1ccccc1 (stereo unspecified) | 3 | 0.23 | 10 | 98 | 96 | i

High-throughput results (PubChem BioAssay)
